Laboratory results published in ChEMBL document CHEMBL4689842, “EUbOPEN Chemogenomics Library wave 1” (2021).

Test system: HEK-293T
Assay: Multiplex assay against HEK293T;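 as to Population Tubulin-Different-Phenotype (%): share of the cells with healthy nuclei that show this phenotype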
Type: toxicity, cell-based
Details: human
How it was run: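 Four dyes were applied at seeding to live cells: Hoechst33342, BioTracker Green Microtubule Cytoskeleton Dye, MitoTracker Red and Annexin V Alexa Fluor 680. Imaging after compound addition used a CQ1 microscope at 37°C and 5% CO2. CellPathfinder machine-learning gating then sorted cells into Hoechst high-intensity objects or normal cells, normal cells into healthy, pyknosed or fragmented nuclei, and pyknosed cells into mitotic or apoptotic, with tubulin, mitochondrial-mass and membrane-permeability phenotypes given as per cents of healthy-nucleus cells.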

[1] = 12 h, 1 µM, compound concentration 1 uM, replicate 1
[2] = 12 h, 1 µM, compound concentration 1 uM, replicate 2
[3] = 12 h, 10 µM, compound concentration 10 uM, replicate 1
[4] = 12 h, 10 µM, compound concentration 10 uM, replicate 2
[5] = 24 h, 1 µM, compound concentration 1 uM, replicate 1
[6] = 24 h, 1 µM, compound concentration 1 uM, replicate 2
[7] = 24 h, 10 µM, compound concentration 10 uM, replicate 1
[8] = 24 h, 10 µM, compound concentration 10 uM, replicate 2
[9] = 48 h, 1 µM, compound concentration 1 uM, replicate 1
[10] = 48 h, 1 µM, compound concentration 1 uM, replicate 2
[11] = 48 h, 10 µM, compound concentration 10 uM, replicate 1
[12] = 48 h, 10 µM, compound concentration 10 uM, replicate 2

## Cl.O=c1c2cccn2c2ccccc2n1CCCN1CCC(c2ccc(Cl)cc2)CC1
[1]
  Population Apoptotic (%): 57%
  Population Fragmented Nuclei (%): 7%
  Population Healthy Nuclei (%): 47%
  Population Hoechst High Intensity Objects (%): 10%
  Population Membrane Permeable-Phenotype (%): 0%
  Population Mitochondria Different-Phenotype (%): 95%
  Population Mitotic Cells (%): 42%
  Population Normal (%): 89%
  Population Pyknosed Nuclei (%): 44%
  Population Tubulin-Different-Phenotype (%): 80%
  Total Cell Count: 267
[2]
  Population Apoptotic (%): 30%
  Population Fragmented Nuclei (%): 5%
  Population Healthy Nuclei (%): 38%
  Population Hoechst High Intensity Objects (%): 5%
  Population Membrane Permeable-Phenotype (%): 6%
  Population Mitochondria Different-Phenotype (%): 65%
  Population Mitotic Cells (%): 69%
  Population Normal (%): 94%
  Population Pyknosed Nuclei (%): 56%
  Population Tubulin-Different-Phenotype (%): 59%
  Total Cell Count: 238
[3]
  Population Apoptotic (%): 86%
  Population Fragmented Nuclei (%): 8%
  Population Healthy Nuclei (%): 34%
  Population Hoechst High Intensity Objects (%): 17%
  Population Membrane Permeable-Phenotype (%): 5%
  Population Mitochondria Different-Phenotype (%): 100%
  Population Mitotic Cells (%): 13%
  Population Normal (%): 82%
  Population Pyknosed Nuclei (%): 57%
  Population Tubulin-Different-Phenotype (%): 94%
  Total Cell Count: 297
[4]
  Population Apoptotic (%): 92%
  Population Fragmented Nuclei (%): 7%
  Population Healthy Nuclei (%): 19%
  Population Hoechst High Intensity Objects (%): 9%
  Population Mitochondria Different-Phenotype (%): 91%
  Population Mitotic Cells (%): 7%
  Population Normal (%): 90%
  Population Pyknosed Nuclei (%): 72%
  Population Tubulin-Different-Phenotype (%): 86%
  Total Cell Count: 212
[5]
  Population Apoptotic (%): 53%
  Population Fragmented Nuclei (%): 7%
  Population Healthy Nuclei (%): 55%
  Population Hoechst High Intensity Objects (%): 12%
  Population Membrane Permeable-Phenotype (%): 1%
  Population Mitochondria Different-Phenotype (%): 93%
  Population Mitotic Cells (%): 46%
  Population Normal (%): 87%
  Population Pyknosed Nuclei (%): 37%
  Population Tubulin-Different-Phenotype (%): 73%
  Total Cell Count: 278
[6]
  Population Apoptotic (%): 38%
  Population Fragmented Nuclei (%): 5%
  Population Healthy Nuclei (%): 56%
  Population Hoechst High Intensity Objects (%): 4%
  Population Membrane Permeable-Phenotype (%): 4%
  Population Mitochondria Different-Phenotype (%): 75%
  Population Mitotic Cells (%): 61%
  Population Normal (%): 95%
  Population Pyknosed Nuclei (%): 38%
  Population Tubulin-Different-Phenotype (%): 65%
  Total Cell Count: 296
[7]
  Population Apoptotic (%): 84%
  Population Fragmented Nuclei (%): 13%
  Population Healthy Nuclei (%): 36%
  Population Hoechst High Intensity Objects (%): 27%
  Population Membrane Permeable-Phenotype (%): 6%
  Population Mitochondria Different-Phenotype (%): 100%
  Population Mitotic Cells (%): 15%
  Population Normal (%): 72%
  Population Pyknosed Nuclei (%): 50%
  Population Tubulin-Different-Phenotype (%): 88%
  Total Cell Count: 286
[8]
  Population Apoptotic (%): 98%
  Population Fragmented Nuclei (%): 7%
  Population Healthy Nuclei (%): 34%
  Population Hoechst High Intensity Objects (%): 16%
  Population Membrane Permeable-Phenotype (%): 3%
  Population Mitochondria Different-Phenotype (%): 96%
  Population Mitotic Cells (%): 1%
  Population Normal (%): 83%
  Population Pyknosed Nuclei (%): 58%
  Population Tubulin-Different-Phenotype (%): 67%
  Total Cell Count: 206
[9]
  Population Apoptotic (%): 43%
  Population Healthy Nuclei (%): 77%
  Population Hoechst High Intensity Objects (%): 7%
  Population Membrane Permeable-Phenotype (%): 2%
  Population Mitochondria Different-Phenotype (%): 63%
  Population Mitotic Cells (%): 56%
  Population Normal (%): 92%
  Population Pyknosed Nuclei (%): 15%
  Population Tubulin-Different-Phenotype (%): 59%
  Total Cell Count: 453
[10]
  Population Apoptotic (%): 31%
  Population Fragmented Nuclei (%): 7%
  Population Healthy Nuclei (%): 70%
  Population Hoechst High Intensity Objects (%): 5%
  Population Membrane Permeable-Phenotype (%): 3%
  Population Mitochondria Different-Phenotype (%): 32%
  Population Mitotic Cells (%): 68%
  Population Normal (%): 94%
  Population Pyknosed Nuclei (%): 22%
  Population Tubulin-Different-Phenotype (%): 54%
  Total Cell Count: 461
[11]
  Population Apoptotic (%): 82%
  Population Fragmented Nuclei (%): 15%
  Population Healthy Nuclei (%): 35%
  Population Hoechst High Intensity Objects (%): 38%
  Population Membrane Permeable-Phenotype (%): 2%
  Population Mitochondria Different-Phenotype (%): 97%
  Population Mitotic Cells (%): 17%
  Population Normal (%): 61%
  Population Pyknosed Nuclei (%): 48%
  Population Tubulin-Different-Phenotype (%): 79%
  Total Cell Count: 311
[12]
  Population Apoptotic (%): 98%
  Population Fragmented Nuclei (%): 13%
  Population Healthy Nuclei (%): 42%
  Population Hoechst High Intensity Objects (%): 30%
  Population Membrane Permeable-Phenotype (%): 3%
  Population Mitochondria Different-Phenotype (%): 98%
  Population Mitotic Cells (%): 1%
  Population Normal (%): 69%
  Population Pyknosed Nuclei (%): 43%
  Population Tubulin-Different-Phenotype (%): 64%
  Total Cell Count: 191

## COc1cccc2cc(-c3nc([C@H]4CC[C@H](C(=O)O)CC4)n4ncnc(N)c34)[nH]c12 [OSI-027]
[1]
  Population Apoptotic (%): 25%
  Population Fragmented Nuclei (%): 14%
  Population Healthy Nuclei (%): 55%
  Population Hoechst High Intensity Objects (%): 16%
  Population Membrane Permeable-Phenotype (%): 3%
  Population Mitochondria Different-Phenotype (%): 10%
  Population Mitotic Cells (%): 74%
  Population Normal (%): 83%
  Population Pyknosed Nuclei (%): 29%
  Population Tubulin-Different-Phenotype (%): 5%
  Total Cell Count: 587
[2]
  Population Apoptotic (%): 9%
  Population Fragmented Nuclei (%): 6%
  Population Healthy Nuclei (%): 85%
  Population Hoechst High Intensity Objects (%): 6%
  Population Membrane Permeable-Phenotype (%): 2%
  Population Mitochondria Different-Phenotype (%): 13%
  Population Mitotic Cells (%): 90%
  Population Normal (%): 93%
  Population Pyknosed Nuclei (%): 7%
  Population Tubulin-Different-Phenotype (%): 10%
  Total Cell Count: 997
[3]
  Population Apoptotic (%): 23%
  Population Fragmented Nuclei (%): 32%
  Population Healthy Nuclei (%): 40%
  Population Hoechst High Intensity Objects (%): 22%
  Population Membrane Permeable-Phenotype (%): 8%
  Population Mitochondria Different-Phenotype (%): 2%
  Population Mitotic Cells (%): 76%
  Population Normal (%): 77%
  Population Pyknosed Nuclei (%): 27%
  Population Tubulin-Different-Phenotype (%): 2%
  Total Cell Count: 379
[4]
  Population Apoptotic (%): 10%
  Population Fragmented Nuclei (%): 9%
  Population Healthy Nuclei (%): 85%
  Population Hoechst High Intensity Objects (%): 5%
  Population Membrane Permeable-Phenotype (%): 0%
  Population Mitochondria Different-Phenotype (%): 8%
  Population Mitotic Cells (%): 89%
  Population Normal (%): 94%
  Population Pyknosed Nuclei (%): 5%
  Population Tubulin-Different-Phenotype (%): 5%
  Total Cell Count: 1068
[5]
  Population Apoptotic (%): 22%
  Population Fragmented Nuclei (%): 15%
  Population Healthy Nuclei (%): 60%
  Population Hoechst High Intensity Objects (%): 19%
  Population Membrane Permeable-Phenotype (%): 15%
  Population Mitochondria Different-Phenotype (%): 8%
  Population Mitotic Cells (%): 77%
  Population Normal (%): 80%
  Population Pyknosed Nuclei (%): 24%
  Population Tubulin-Different-Phenotype (%): 20%
  Total Cell Count: 478
[6]
  Population Apoptotic (%): 4%
  Population Fragmented Nuclei (%): 7%
  Population Healthy Nuclei (%): 83%
  Population Hoechst High Intensity Objects (%): 8%
  Population Membrane Permeable-Phenotype (%): 6%
  Population Mitochondria Different-Phenotype (%): 13%
  Population Mitotic Cells (%): 95%
  Population Normal (%): 91%
  Population Pyknosed Nuclei (%): 8%
  Population Tubulin-Different-Phenotype (%): 37%
  Total Cell Count: 849
[7]
  Population Apoptotic (%): 12%
  Population Fragmented Nuclei (%): 29%
  Population Healthy Nuclei (%): 53%
  Population Hoechst High Intensity Objects (%): 14%
  Population Membrane Permeable-Phenotype (%): 10%
  Population Mitochondria Different-Phenotype (%): 3%
  Population Mitotic Cells (%): 87%
  Population Normal (%): 85%
  Population Pyknosed Nuclei (%): 17%
  Population Tubulin-Different-Phenotype (%): 6%
  Total Cell Count: 371
[8]
  Population Apoptotic (%): 0%
  Population Fragmented Nuclei (%): 18%
  Population Healthy Nuclei (%): 78%
  Population Hoechst High Intensity Objects (%): 5%
  Population Membrane Permeable-Phenotype (%): 5%
  Population Mitotic Cells (%): 100%
  Population Normal (%): 94%
  Population Pyknosed Nuclei (%): 2%
  Population Tubulin-Different-Phenotype (%): 10%
  Total Cell Count: 1604
